From ChEMBL document CHEMBL1153402, “Pyrido[2,3-e]-1,2,4-triazolo[4,3-a]pyrazin-1-one as a new scaffold to develop potent and selective human A3 adenosine receptor antagonists. Synthesis, pharmacological evaluation, and ligand-receptor modeling studies” (J Med Chem, 2009)

Columns and labels:
Adenosine receptor A1 [1] = molecular target: T1, Adenosine receptor A1 (Bos taurus, UniProt P28190); experiment: Displacement of [3H]DPCPX from bovine brain cortical membrane adenosine A1 receptor
T1 sequence (P28190 whole entry): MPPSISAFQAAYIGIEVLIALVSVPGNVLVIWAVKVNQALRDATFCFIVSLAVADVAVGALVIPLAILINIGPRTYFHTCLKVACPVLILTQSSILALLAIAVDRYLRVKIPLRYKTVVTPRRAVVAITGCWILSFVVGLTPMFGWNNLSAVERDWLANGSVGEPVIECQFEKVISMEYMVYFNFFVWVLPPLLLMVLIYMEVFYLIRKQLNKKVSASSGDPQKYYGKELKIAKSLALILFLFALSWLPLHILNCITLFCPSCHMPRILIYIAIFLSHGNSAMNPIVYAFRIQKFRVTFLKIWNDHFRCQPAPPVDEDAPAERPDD

Adenosine receptor A3 [2] = molecular target: T2, Adenosine receptor A3 (Homo sapiens, UniProt P0DMS8); experiment: Displacement of [125I]AB-MECA from human cloned adenosine A3 receptor expressed in CHO cells; assay type: cell-based
T2 sequence (P0DMS8 whole entry): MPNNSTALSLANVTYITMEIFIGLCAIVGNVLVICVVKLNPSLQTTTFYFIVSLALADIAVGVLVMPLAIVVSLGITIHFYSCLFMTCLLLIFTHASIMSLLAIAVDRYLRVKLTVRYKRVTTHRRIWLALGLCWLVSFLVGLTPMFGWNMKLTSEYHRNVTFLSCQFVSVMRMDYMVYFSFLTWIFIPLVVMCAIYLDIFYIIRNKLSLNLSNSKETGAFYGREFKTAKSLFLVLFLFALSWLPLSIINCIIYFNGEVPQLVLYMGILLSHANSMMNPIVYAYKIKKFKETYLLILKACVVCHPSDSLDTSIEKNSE

Hippocampus [3] = experiment: Neuroprotective effect against 30-mins oxygen-glucose deprivation triggered neuronal injury in Wistar rat hippocampus CA1 region assessed as delay in anoxic depolarization latency at 10 nM relative to control; assay type: functional
Procedure, shortened: (§1)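 Rat hippocampal slices; CA1 stratum radiatum stimulated (80 μs, 0.066 Hz) with fEPSP at 40–50% of maximum, amplitude expressed as percent of 5 min pre-OGD baseline. OGD: glucose-free aCSF gassed 95% N2/5% CO2 for 7 or 30 min, then reperfusion with oxygenated glucose aCSF. Compound 10 nM (DMSO stock diluted in aCSF) applied 15 min before, during and 5 min after OGD. Anoxic depolarization recorded as negative dc shift, latency from OGD onset; unpaired two-tailed t test.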

Adenosine receptor A3 [4] = molecular target: T2, Adenosine receptor A3; experiment: Antagonist activity at human adenosine A3 receptor expressed in CHO cells assessed as blockade of NECA-mediated inhibition of forskolin-stimulated cAMP accumulation; assay type: functional, cell-based
Procedure, shortened: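 CHO cells stably expressing hA3, plated 48 h, preincubated 15 min at 37 °C with Ro 20-1724 (20 μM) and adenosine deaminase (1 U/mL). Compound (1 nM–10 μM; DMSO stock diluted in water) added 15 min before 100 nM NECA, with 1 μM forskolin stimulation. Lysis in 0.4 N HCl; cAMP by competitive protein binding with [3H]cAMP. EC50 by sigmoid nonlinear regression; three experiments.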

Bos taurus = organism: Bos taurus; experiment: Displacement of [3H]CGS 21680 from bovine striatal membrane adenosine A2A receptor at 20 uM
Procedure, shortened: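 IC50 from five concentrations in triplicate, nonlinear regression; Ki via Cheng–Prusoff from four assays. Single-point values as percent inhibition at 20 μM.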

[5] = molecular target: Adenosine receptor A2a (Rattus norvegicus) (UniProt P30543); experiment: Displacement of [3H]CGS21680 adenosine A2A receptor in Wistar rat brain membrane at 10 uM; assay type: cell membranes
Chain of Adenosine receptor A2a (Rattus norvegicus) (P30543 whole entry): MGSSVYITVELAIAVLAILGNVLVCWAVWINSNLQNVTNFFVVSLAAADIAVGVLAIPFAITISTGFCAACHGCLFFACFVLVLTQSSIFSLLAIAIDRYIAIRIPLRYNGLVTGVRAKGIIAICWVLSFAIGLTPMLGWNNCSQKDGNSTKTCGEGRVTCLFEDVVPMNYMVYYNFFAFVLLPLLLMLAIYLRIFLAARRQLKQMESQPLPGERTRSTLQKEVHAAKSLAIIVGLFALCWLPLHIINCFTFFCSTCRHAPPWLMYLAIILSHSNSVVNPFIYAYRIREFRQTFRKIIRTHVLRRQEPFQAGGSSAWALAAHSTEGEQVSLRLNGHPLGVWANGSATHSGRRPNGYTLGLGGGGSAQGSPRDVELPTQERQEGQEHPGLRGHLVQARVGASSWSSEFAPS

[6] = molecular target: T3, Adenosine receptor A3 (Rattus norvegicus) (UniProt P28647); experiment: Displacement of [125I]AB-MECA from Wistar rat adenosine A3 receptor expressed in HEK293/EBNA cells by gamma-scintillation spectrometry at 1 uM; assay type: cell-based
T3 sequence (whole entry): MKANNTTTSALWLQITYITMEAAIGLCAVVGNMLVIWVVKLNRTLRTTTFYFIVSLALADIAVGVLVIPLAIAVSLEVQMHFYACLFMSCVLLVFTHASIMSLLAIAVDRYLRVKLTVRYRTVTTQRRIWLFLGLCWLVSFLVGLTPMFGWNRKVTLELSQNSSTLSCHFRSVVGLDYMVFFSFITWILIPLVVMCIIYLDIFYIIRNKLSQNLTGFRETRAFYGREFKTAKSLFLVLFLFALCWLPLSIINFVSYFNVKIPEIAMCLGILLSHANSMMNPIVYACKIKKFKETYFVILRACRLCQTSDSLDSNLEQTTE

Adenosine receptor A1 [7] = molecular target: T4, Adenosine receptor A1 (Rattus norvegicus, UniProt P25099); experiment: Displacement of [3H]DPCPX from adenosine A1 receptor in Wistar rat brain membrane; assay type: cell membranes
T4 sequence (P25099 whole entry): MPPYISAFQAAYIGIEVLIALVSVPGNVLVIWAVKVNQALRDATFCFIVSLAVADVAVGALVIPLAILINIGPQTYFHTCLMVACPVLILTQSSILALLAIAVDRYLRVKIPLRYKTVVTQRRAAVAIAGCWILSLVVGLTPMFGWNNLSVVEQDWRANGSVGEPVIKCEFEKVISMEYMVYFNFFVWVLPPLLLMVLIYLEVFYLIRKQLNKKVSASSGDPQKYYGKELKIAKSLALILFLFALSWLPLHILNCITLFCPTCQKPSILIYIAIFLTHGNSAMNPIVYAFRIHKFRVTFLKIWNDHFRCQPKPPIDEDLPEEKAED
Procedure, shortened: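 Nonspecific binding defined with 20 μM R-PIA. Filtration on GF/C filters. IC50 by nonlinear regression over five displacer concentrations in triplicate; Ki via Cheng–Prusoff.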

Hippocampus [8] = experiment: Neuroprotective effect against 7-mins oxygen-glucose deprivation triggered neuronal injury in Wistar rat hippocampal CA1 region assessed as recovery of field excitatory post synaptic potential at 10 nM relative to control; assay type: functional; procedure, shortened: as §1
Adenosine receptor A2a = Adenosine receptor A2a (Homo sapiens, UniProt P29274); experiment: Displacement of [3H]NECA from human cloned adenosine A2A receptor expressed in CHO cells at 10 uM; assay type: cell-based
Chain of Adenosine receptor A2a (P29274 whole entry): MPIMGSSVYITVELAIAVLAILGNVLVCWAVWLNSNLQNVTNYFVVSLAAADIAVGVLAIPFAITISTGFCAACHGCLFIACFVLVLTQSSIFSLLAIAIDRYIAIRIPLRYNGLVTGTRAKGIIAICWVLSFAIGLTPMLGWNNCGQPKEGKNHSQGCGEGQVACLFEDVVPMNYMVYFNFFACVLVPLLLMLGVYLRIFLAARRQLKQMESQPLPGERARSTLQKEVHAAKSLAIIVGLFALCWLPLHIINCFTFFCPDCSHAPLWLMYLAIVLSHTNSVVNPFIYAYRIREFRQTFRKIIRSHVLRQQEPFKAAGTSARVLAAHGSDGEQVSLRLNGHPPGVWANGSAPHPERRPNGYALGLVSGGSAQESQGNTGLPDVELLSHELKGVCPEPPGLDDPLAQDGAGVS
Procedure, shortened: (§2)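 CHO cell membranes stably expressing hA1 or hA2A; radioligands [3H]DPCPX (hA1, Kd 3 nM) and [3H]NECA (hA2A, Kd 30 nM). IC50 from five displacer concentrations in triplicate, nonlinear regression; Ki by Cheng–Prusoff; four separate assays. Single-point values as percent inhibition of specific binding at 10 μM.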

[9] = molecular target: T5, Adenosine receptor A1 (Homo sapiens) (UniProt P30542); experiment: Displacement of [3H]DPCPX from human cloned adenosine A1 receptor expressed in CHO cells at 10 uM; assay type: cell-based; procedure, shortened: as §2
T5 sequence (whole entry): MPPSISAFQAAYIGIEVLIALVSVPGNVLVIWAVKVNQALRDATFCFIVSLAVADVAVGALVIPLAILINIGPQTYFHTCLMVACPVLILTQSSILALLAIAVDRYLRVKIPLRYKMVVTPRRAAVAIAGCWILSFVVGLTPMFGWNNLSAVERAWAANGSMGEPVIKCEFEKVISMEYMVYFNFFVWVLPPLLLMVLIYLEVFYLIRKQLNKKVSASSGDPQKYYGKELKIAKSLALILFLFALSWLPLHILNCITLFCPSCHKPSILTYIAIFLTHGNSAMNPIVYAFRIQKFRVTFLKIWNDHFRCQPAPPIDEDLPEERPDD

Ki (Adenosine receptor A1 [1]): 355 nM | Ki (Adenosine receptor A3 [2]): 4.54 nM | EC50 (Adenosine receptor A3 [4]): 36.3 nM | Activity (Bos taurus): 7% | Activity [5]: 34% | Activity [6]: 0% | Ki (Adenosine receptor A1 [7]): 587 nM | Activity (Adenosine receptor A2a): 27% | Activity [9]: 38%
Compound: COc1ccc(-n2nc3c(NC(=O)c4ccccc4)nc4ncccc4n3c2=O)cc1
Activity (Hippocampus [3]): 8.9 | Activity (Hippocampus [8]): 77.6%
